ChEMBL document CHEMBL1687913, “Structure-activity relationship, conformational and biological studies of temporin L analogues” (J Med Chem, 2011)
≈ marks a conversion by molar mass, not a printed value.

What was measured:
Saccharomyces cerevisiae = assay: Antifungal activity against Saccharomyces cerevisiae after 18 to 20 hrs by microbroth dilution method; type: functional
Procedure, shortened: (§1)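 Yeasts tested by adapted CLSI microbroth dilution in Winge medium. Peptide given in serial 2-fold dilutions (0.75-48 μM, made in 20% ethanol). Incubation 18-20 h at 30 °C, read at A600. MIC taken as the concentration giving complete (100%) growth inhibition.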

Pseudomonas aeruginosa [1] = assay: Antibacterial activity against Pseudomonas aeruginosa ATCC 27853 after 18 to 20 hrs by microbroth dilution method; type: functional
Procedure, shortened: (§2)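 CLSI microbroth dilution, adapted. Mid-log bacteria, 2 × 10^6 CFU/mL in Mueller-Hinton broth, mixed 1:1 with MH broth holding peptide in serial 2-fold dilutions in 20% ethanol (0.75-48 μM). Incubated 18-20 h at 37 °C; growth read as A600. MIC is the lowest concentration giving 100% growth inhibition.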

[2] = tested on: Staphylococcus epidermidis; assay: Antibacterial activity against Staphylococcus epidermidis ATCC 12228 after 18 to 20 hrs by microbroth dilution method; type: functional; procedure, shortened: as §2
[3] = Toxicity in human erythrocytes assessed as hemolysis at 24 uM after 40 mins; type: cell-based, Erythrocyte; details: read-out: Activity
Procedure, shortened: (§3)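 Human red blood cells suspended in 0.9% (w/v) NaCl and incubated 40 min at 37 °C with gentle mixing with serial 2-fold peptide dilutions (peptide predissolved in 20% ethanol). Spun 5 min at 900g; supernatant read at 415 nm. Cells lysed in distilled water set the 100% lysis reference.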

Pseudomonas aeruginosa [4] = assay: Antibacterial activity against Pseudomonas aeruginosa ATCC 15692 after 18 to 20 hrs by microbroth dilution method; type: functional; procedure, shortened: as §2
[5] = Toxicity in human erythrocytes assessed as hemolysis at 12 uM after 40 mins; type: cell-based, Erythrocyte; details: read-out: Activity; procedure, shortened: as §3
[6] = Toxicity in human erythrocytes assessed as hemolysis at 6 uM after 40 mins; type: cell-based, Erythrocyte; details: read-out: Activity; procedure, shortened: as §3
Candida albicans = assay: Antifungal activity against Candida albicans ATCC 10231 after 18 to 20 hrs by microbroth dilution method; type: functional; procedure, shortened: as §1
Enterococcus faecalis = assay: Antibacterial activity against Enterococcus faecalis ATCC 29212 after 18 to 20 hrs by microbroth dilution method; type: functional; procedure, shortened: as §2
Priestia megaterium = assay: Antibacterial activity against Bacillus megaterium Bm11 after 18 to 20 hrs by microbroth dilution method; type: functional; procedure, shortened: as §2
Acinetobacter baumannii = assay: Antibacterial activity against Acinetobacter baumannii ATCC 19606 after 18 to 20 hrs by microbroth dilution method; type: functional; procedure, shortened: as §2
Staphylococcus aureus [7] = assay: Antibacterial activity against Staphylococcus aureus Cowan I after 18 to 20 hrs by microbroth dilution method; type: functional; procedure, shortened: as §2
[8] = Toxicity in human erythrocytes assessed as hemolysis at 1.5 uM after 40 mins; type: cell-based, Erythrocyte; details: read-out: Activity; procedure, shortened: as §3
Escherichia coli [9] = assay: Antibacterial activity against Escherichia coli ATCC 25922 after 18 to 20 hrs by microbroth dilution method; type: functional; procedure, shortened: as §2
Staphylococcus capitis = assay: Antibacterial activity against Staphylococcus capitis after 18 to 20 hrs by microbroth dilution method; type: functional; procedure, shortened: as §2
[10] = tested on: Schizosaccharomyces pombe; assay: Antifungal activity against Schizosaccharomyces pombe after 18 to 20 hrs by microbroth dilution method; type: functional; procedure, shortened: as §1
Acinetobacter junii = assay: Antibacterial activity against […] Acinetobacter junii RT-4 after 18 to 20 hrs by microbroth dilution method; type: functional; procedure, shortened: as §2
Streptococcus pyogenes = assay: Antibacterial activity against Streptococcus pyogenes ATCC 21547 after 18 to 20 hrs by microbroth dilution method; type: functional; procedure, shortened: as §2
[11] = tested on: Yersinia pseudotuberculosis; assay: Antibacterial activity against Yersinia pseudotuberculosis YPIII after 18 to 20 hrs by microbroth dilution method; type: functional
Procedure, shortened: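 Broth microdilution adapted from CLSI. Mid-log bacteria at 2 × 10^6 CFU/mL in Mueller-Hinton broth were mixed 1:1 with MH broth containing peptide in serial 2-fold dilutions (peptide in 20% ethanol), 0.75-48 μM. Plates were incubated 18-20 h at 37 °C and growth was read as A600. MIC is the concentration giving 100% growth inhibition.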

Pseudomonas syringae = assay: Antibacterial activity against Pseudomonas syringae pv tobaci after 18 to 20 hrs by microbroth dilution method; type: functional; procedure, shortened: as §2
Escherichia coli [12] = assay: Antibacterial activity against Escherichia coli D21 after 18 to 20 hrs by microbroth dilution method; type: functional; procedure, shortened: as §2
[13] = Toxicity in human erythrocytes assessed as hemolysis at 3 uM after 40 mins; type: cell-based, Erythrocyte; details: read-out: Activity; procedure, shortened: as §3
Staphylococcus aureus [14] = assay: Antibacterial activity against Staphylococcus aureus ATCC 25923 after 18 to 20 hrs by microbroth dilution method; type: functional; procedure, shortened: as §2

SMILES	MIC (Saccharomyces cerevisiae)	MIC (Pseudomonas aeruginosa [1])	MIC [2]	hemolysis at 40 min, 24 µM [3]	MIC (Pseudomonas aeruginosa [4])	hemolysis at 40 min, 12 µM [5]	hemolysis at 40 min, 6 µM [6]	MIC (Candida albicans)	MIC (Enterococcus faecalis)	MIC (Priestia megaterium)	MIC (Acinetobacter baumannii)	MIC (Staphylococcus aureus [7])	hemolysis at 40 min, 1.5 µM [8]	MIC (Escherichia coli [9])	MIC (Staphylococcus capitis)	MIC [10]	MIC (Acinetobacter junii)	MIC (Streptococcus pyogenes)	MIC [11]	MIC (Pseudomonas syringae)	also measured
CC[C@H](C)[C@H](NC(=O)[C@H](CCCNC(=N)N)NC(=O)[C@@H]1CCCN1C(=O)[C@H](CC(C)C)NC(=O)[C@H](Cc1ccccc1)NC(=O)[C@H](CCCCN)NC(=O)[C@H](CO)NC(=O)[C@H](Cc1ccccc1)NC(=O)[C@H](Cc1c[nH]c2ccccc12)NC(=O)[C@@H]1CCCN1C(=O)[C@@H](NC(=O)[C@@H](N)Cc1ccccc1)C(C)C)C(=O)N[C@@H](CC(C)C)C(N)=O	12 µM (≈ 19.8 µg/mL)	> 48 µM	12 µM (≈ 19.8 µg/mL)	5%	> 48 µM	5%	4.5%	12 µM (≈ 19.8 µg/mL)	48 µM (≈ 79.2 µg/mL)	3 µM (≈ 4.95 µg/mL)	48 µM (≈ 79.2 µg/mL)	24 µM (≈ 39.6 µg/mL)	2%	48 µM (≈ 79.2 µg/mL)	12 µM (≈ 19.8 µg/mL)	12 µM (≈ 19.8 µg/mL)	12 µM (≈ 19.8 µg/mL)	12 µM (≈ 19.8 µg/mL)	24 µM (≈ 39.6 µg/mL)	24 µM (≈ 39.6 µg/mL)	MIC (Escherichia coli [12]): 24 µM (≈ 39.6 µg/mL); hemolysis at 40 min, 3 µM [13]: 2%; MIC (Staphylococcus aureus [14]): 24 µM (≈ 39.6 µg/mL)
CC[C@H](C)[C@H](NC(=O)[C@H](CCCNC(=N)N)NC(=O)[C@H]1CCCN1C(=O)[C@H](CC(C)C)NC(=O)[C@H](Cc1ccccc1)NC(=O)[C@H](CCCCN)NC(=O)[C@H](CO)NC(=O)[C@H](Cc1ccccc1)NC(=O)[C@H](Cc1c[nH]c2ccccc12)NC(=O)[C@@H]1CCCN1C(=O)[C@@H](NC(=O)[C@@H](N)Cc1ccccc1)C(C)C)C(=O)N[C@@H](CC(C)C)C(N)=O	12 µM (≈ 19.8 µg/mL)	> 48 µM	12 µM (≈ 19.8 µg/mL)	2.5%	> 48 µM	2%	0.6%	24 µM (≈ 39.6 µg/mL)	48 µM (≈ 79.2 µg/mL)	3 µM (≈ 4.95 µg/mL)	48 µM (≈ 79.2 µg/mL)	24 µM (≈ 39.6 µg/mL)	0.4%	24 µM (≈ 39.6 µg/mL)	24 µM (≈ 39.6 µg/mL)	12 µM (≈ 19.8 µg/mL)	24 µM (≈ 39.6 µg/mL)	24 µM (≈ 39.6 µg/mL)	24 µM (≈ 39.6 µg/mL)	> 48 µM	MIC (Escherichia coli [12]): 48 µM (≈ 79.2 µg/mL); hemolysis at 40 min, 3 µM [13]: 1.5%; MIC (Staphylococcus aureus [14]): 48 µM (≈ 79.2 µg/mL)
CC[C@@H](C)[C@@H](NC(=O)[C@@H](CCCNC(=N)N)NC(=O)CNC(=O)[C@@H](CC(C)C)NC(=O)[C@@H](Cc1ccccc1)NC(=O)[C@@H](CCCCN)NC(=O)[C@@H](CO)NC(=O)[C@@H](Cc1ccccc1)NC(=O)[C@@H](Cc1c[nH]c2ccccc12)NC(=O)[C@@H](CCC(N)=O)NC(=O)[C@H](NC(=O)[C@H](N)Cc1ccccc1)C(C)C)C(=O)N[C@H](CC(C)C)C(N)=O [listing 1 of 2 here]	–	–	–	90%	–	88%	46%	–	–	–	–	–	5%	–	–	–	–	–	–	–	hemolysis at 40 min, 3 µM [13]: 13%
CC[C@@H](C)[C@@H](NC(=O)[C@@H](CCCNC(=N)N)NC(=O)CNC(=O)[C@@H](CC(C)C)NC(=O)[C@@H](Cc1ccccc1)NC(=O)[C@@H](CCCCN)NC(=O)[C@@H](CO)NC(=O)[C@@H](Cc1ccccc1)NC(=O)[C@@H](Cc1c[nH]c2ccccc12)NC(=O)[C@@H](CCC(N)=O)NC(=O)[C@H](NC(=O)[C@H](N)Cc1ccccc1)C(C)C)C(=O)N[C@H](CC(C)C)C(N)=O [listing 2 of 2 here]	6 µM (≈ 9.84 µg/mL)	> 48 µM	3 µM (≈ 4.92 µg/mL)	–	48 µM (≈ 78.7 µg/mL)	–	–	6 µM (≈ 9.84 µg/mL)	3 µM (≈ 4.92 µg/mL)	1.5 µM (≈ 2.46 µg/mL)	6 µM (≈ 9.84 µg/mL)	3 µM (≈ 4.92 µg/mL)	–	12 µM (≈ 19.7 µg/mL)	3 µM (≈ 4.92 µg/mL)	6 µM (≈ 9.84 µg/mL)	6 µM (≈ 9.84 µg/mL)	6 µM (≈ 9.84 µg/mL)	3 µM (≈ 4.92 µg/mL)	6 µM (≈ 9.84 µg/mL)	MIC (Escherichia coli [12]): 12 µM (≈ 19.7 µg/mL); MIC (Staphylococcus aureus [14]): 3 µM (≈ 4.92 µg/mL)
